In ChEMBL document CHEMBL2407062, “Synthesis and anticancer activities of 5,6,7-trimethoxy-N-phenyl(ethyl)-4-aminoquinazoline derivatives” (Eur J Med Chem, 2013):
pIC50: −log10 of the molar value. Calls of active or inactive are those of the source. No cut-off for these calls is given here.

What was measured:
PC-3 [1] = test: Induction of apoptosis in human PC3 cells assessed as apoptotic rate at 5 uM after 72 hrs by annexin-V FITC and propidium iodide staining-based FACS flow cytometric analysis relative to control; type: functional
How it was run: (§1)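 PC3 cells exposed to 1, 5 or 10 μM for 24, 48 or 72 h. Controls were 0.1% DMSO and HCPT 10 μM. Cells at 1 × 10⁶/mL washed twice with cold PBS, resuspended in binding buffer, stained with annexin V-FITC and PI. Apoptosis ratio is the sum of early (annexin+/PI−) and late (annexin+/PI+) fractions.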

PC-3 [2] = test: Induction of apoptosis in human PC3 cells assessed as apoptotic rate at 1 uM after 48 hrs by annexin-V FITC and propidium iodide staining-based FACS flow cytometric analysis relative to control; type: functional; how it was run: as §1
Bcap37 [3] = test: Growth inhibition of human Bcap37 cells at 1 uM after 72 hrs by MTT assay relative to control; type: functional; details: Homo sapiens, Bcap37, 72 h; read-out: GI
How it was run: (§2)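 Cells in RPMI 1640 with 10% heat-inactivated FBS, 37 °C, 5% CO2. Seeded at 2 × 10³ cells per well. Compounds dissolved in DMSO, diluted in medium, tested at 1–100 μM for 72 h; 0.1% DMSO control. MTT read-out, absorbance at 595 nm. Mean ± SD of triplicate experiments. IC50 taken from the dose–response curve.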

PC-3 [4] = test: Induction of apoptosis in human PC3 cells assessed as apoptotic rate after 24 to 72 hrs by annexin-V FITC and propidium iodide staining-based FACS flow cytometric analysis; type: functional, cell-based; how it was run: as §1
PC-3 [5] = test: Induction of apoptosis in human PC3 cells assessed as apoptotic rate at 5 uM after 24 hrs by annexin-V FITC and propidium iodide staining-based FACS flow cytometric analysis relative to control; type: functional; how it was run: as §1
PC-3 [6] = test: Induction of apoptosis in human PC3 cells assessed as late apoptotic cells at 10 uM after 72 hrs by AO/EB staining-based fluorescence microscopic analysis; type: functional, cell-based
How it was run: (§3)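 PC3 cells seeded at 5 × 10⁴ cells/mL on cover slips, then given fresh medium with 10% FBS plus compound, 10 μM for 24–72 h. HCPT 10 μM positive control. Stained with AO/EB (100 μg/mL) and examined by fluorescence microscopy. Green: live; green-yellow: early apoptotic; orange fragments: late apoptotic; orange without condensed chromatin: necrotic.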

Bcap37 [7] = test: Growth inhibition of human Bcap37 cells after 72 hrs by MTT assay; type: functional, cell-based; details: Bcap37, 72 h; how it was run: as §2
PC-3 [8] = test: Induction of apoptosis in human PC3 cells assessed as membrane blebbing at 10 uM after 24 to 72 hrs by AO/EB staining-based fluorescence microscopic analysis; type: functional, cell-based; how it was run: as §3
PC-3 [9] = test: Induction of apoptosis in human PC3 cells assessed as apoptotic rate at 10 uM after 24 hrs by annexin-V FITC and propidium iodide staining-based FACS flow cytometric analysis relative to control; type: functional
How it was run: (§4)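 PC3 cells (RPMI 1640 with 10% heat-inactivated FBS, 37 °C, 5% CO2) exposed to compound for 24, 48 or 72 h; 0.1% DMSO as negative control. Cells at 1 × 10⁶/mL washed twice in cold PBS, resuspended in binding buffer, stained with Annexin V-FITC and PI. Apoptosis ratio is early (Annexin+/PI−) plus late (Annexin+/PI+) apoptotic cells.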

PC-3 [10] = test: Induction of apoptosis in human PC3 cells at 10 uM after 24 to 72 hrs by AO/EB staining-based fluorescence microscopic analysis; type: functional, cell-based; how it was run: as §3
PC-3 [11] = test: Induction of apoptosis in human PC3 cells assessed as DNA fragmentation at 10 uM by agarose gel electrophoretic analysis; type: functional, cell-based
How it was run: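 PC3 cells treated at 10 μM. Apoptotic DNA fragments extracted, run on agarose gel electrophoresis, stained with Gold View.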

Bcap37 [12] = test: Growth inhibition of human Bcap37 cells at 10 uM after 72 hrs by MTT assay relative to control; type: functional; details: Homo sapiens, Bcap37, 72 h; read-out: GI; how it was run: as §2
PC-3 [13] = test: Induction of apoptosis in human PC3 cells assessed as apoptotic rate at 10 uM after 72 hrs by annexin-V FITC and propidium iodide staining-based FACS flow cytometric analysis relative to control; type: functional; how it was run: as §4
PC-3 [14] = test: Growth inhibition of human PC3 cells after 72 hrs by MTT assay; type: functional, cell-based; details: PC-3, 72 h; how it was run: as §2
PC-3 [15] = test: Induction of necrosis in human PC3 cells at 10 uM after 72 hrs by AO/EB staining-based fluorescence microscopic analysis; type: cell-based; details: pc-3, 72 h; how it was run: as §3
PC-3 [16] = test: Induction of apoptosis in human PC3 cells assessed as apoptotic rate at 10 uM after 48 hrs by annexin-V FITC and propidium iodide staining-based FACS flow cytometric analysis relative to control; type: functional; how it was run: as §4
PC-3 [17] = test: Induction of apoptosis in human PC3 cells assessed as apoptotic rate at 1 uM after 24 hrs by annexin-V FITC and propidium iodide staining-based FACS flow cytometric analysis relative to control; type: functional; how it was run: as §1
BGC-823 [18] = test: Growth inhibition of human BGC823 cells at 10 uM after 72 hrs by MTT assay relative to control; type: functional; details: BGC-823, 72 h, read-out: GI; how it was run: as §2
PC-3 [19] = test: Induction of apoptosis in human PC3 cells assessed as apoptotic rate at 5 uM after 48 hrs by annexin-V FITC and propidium iodide staining-based FACS flow cytometric analysis relative to control; type: functional; how it was run: as §1
PC-3 [20] = test: Induction of apoptosis in human PC3 cells assessed as apoptotic rate at 1 to 10 uM by annexin-V FITC and propidium iodide staining-based FACS flow cytometric analysis; type: functional, cell-based; details: TDE = time-dependent effect; how it was run: as §1
PC-3 [21] = test: Growth inhibition of human PC3 cells at 1 uM after 72 hrs by MTT assay relative to control; type: functional; details: Homo sapiens, PC-3, 72 h; read-out: GI; how it was run: as §2
BGC-823 [22] = test: Growth inhibition of human BGC823 cells at 1 uM after 72 hrs by MTT assay relative to control; type: functional; details: BGC-823, 72 h, read-out: GI; how it was run: as §2
BGC-823 [23] = test: Growth inhibition of human BGC823 cells after 72 hrs by MTT assay; type: functional, cell-based; details: BGC-823, 72 h; how it was run: as §2
PC-3 [24] = test: Growth inhibition of human PC3 cells at 10 uM after 72 hrs by MTT assay relative to control; type: functional; details: Homo sapiens, PC-3, 72 h; read-out: GI; how it was run: as §2
PC-3 [25] = test: Induction of apoptosis in human PC3 cells assessed as pycnosis at 10 uM after 24 to 72 hrs by AO/EB staining-based fluorescence microscopic analysis; type: functional, cell-based; how it was run: as §3
PC-3 [26] = test: Induction of apoptosis in human PC3 cells assessed as cell budding at 10 uM after 24 to 72 hrs by AO/EB staining-based fluorescence microscopic analysis; type: functional; how it was run: as §3
[27] = target: T1, Mitogen-activated protein kinase; ERK1/ERK2 (Homo sapiens) (UniProt P27361+P28482); test: Inhibition of EGF-induced ERK1/2 phosphorylation in human PC3 cells at 1.28 uM incubated for 60 mins prior to EGF-treatment measured after 10 mins by Western blotting analysis; type: cell-based; details: PC-3
How it was run: (§5)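 PC3 cells grown 36–48 h in RPMI 1640 with 10% FBS at 37 °C, then serum-starved 24 h. Treated with compound for 60 min, then EGF 10 ng/mL for 10 min; quenched on ice. Cells washed with cold PBS and lysed in NP-40/SDS buffer with Na3VO4 and NaF. Run on 10% SDS-PAGE, PVDF blot probed for pERK1/2 with actin as loading control, ECL detection.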

PC-3 [28] = test: Induction of apoptosis in human PC3 cells assessed as apoptotic cells at 10 uM after 72 hrs by Hoechst 33258 staining-based fluorescence microscopic analysis; type: functional, cell-based
How it was run: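 PC3 cells treated at 1 and 10 μM for 72 h, then stained with Hoechst 33258 and viewed by fluorescence microscopy. DMSO negative control; HCPT 10 μM for 72 h positive control. Bright blue condensed nuclei were scored as apoptotic.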

[29] = target: T1, Mitogen-activated protein kinase; ERK1/ERK2 (Homo sapiens); test: Inhibition of EGF-induced ERK1/2 phosphorylation in human PC3 cells at 10 uM incubated for 60 mins prior to EGF-treatment measured after 10 mins by Western blotting analysis; type: cell-based; details: PC-3; how it was run: as §5
PC-3 [30] = test: Induction of apoptosis in human PC3 cells assessed as apoptotic rate at 1 uM after 72 hrs by annexin-V FITC and propidium iodide staining-based FACS flow cytometric analysis relative to control; type: functional; how it was run: as §1

T1 sequence (P27361 whole entry, looked up): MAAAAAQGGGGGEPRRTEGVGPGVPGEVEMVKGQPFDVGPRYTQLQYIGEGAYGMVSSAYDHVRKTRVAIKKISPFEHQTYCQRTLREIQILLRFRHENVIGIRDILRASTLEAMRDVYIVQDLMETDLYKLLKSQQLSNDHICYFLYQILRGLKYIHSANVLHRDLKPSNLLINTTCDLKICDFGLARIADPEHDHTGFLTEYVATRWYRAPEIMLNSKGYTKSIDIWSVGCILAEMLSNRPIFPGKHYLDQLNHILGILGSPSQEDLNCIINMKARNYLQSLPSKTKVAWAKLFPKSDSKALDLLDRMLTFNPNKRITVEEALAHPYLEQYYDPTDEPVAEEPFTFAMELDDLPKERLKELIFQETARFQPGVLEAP
T1 sequence (P28482 whole entry, looked up): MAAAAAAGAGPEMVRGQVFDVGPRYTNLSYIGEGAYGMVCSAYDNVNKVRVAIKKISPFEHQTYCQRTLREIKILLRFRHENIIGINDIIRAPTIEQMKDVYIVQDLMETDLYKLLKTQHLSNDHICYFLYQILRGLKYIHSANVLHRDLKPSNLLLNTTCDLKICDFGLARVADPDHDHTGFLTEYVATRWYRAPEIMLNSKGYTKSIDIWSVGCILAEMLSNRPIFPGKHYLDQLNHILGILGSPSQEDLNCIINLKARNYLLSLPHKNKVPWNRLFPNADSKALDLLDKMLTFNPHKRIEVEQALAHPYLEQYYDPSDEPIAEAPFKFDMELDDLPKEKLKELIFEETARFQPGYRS

Compound: COc1cc2ncnc(NCCc3ccccc3F)c2c(OC)c1OC
- Activity (PC-3 [1]): 19.8%
- Activity (PC-3 [2]): 9.5%
- inhibition of growth at 1 µM (Bcap37 [3]): 46.5%
- Activity (PC-3 [4]): Dose-dependent effect
- Activity (PC-3 [5]): 8.2%
- Activity (PC-3 [6]): Active
- pIC50 (Bcap37 [7]): 5.51
- Activity (PC-3 [8]): Active
- Activity (PC-3 [9]): 10.9%
- Activity (PC-3 [10]): Active
- Activity (PC-3 [11]): Active
- inhibition of growth at 10 µM (Bcap37 [12]): 90.4%
- Activity (PC-3 [13]): 31.8%
- pIC50 (PC-3 [14]): 5.21
- Activity (PC-3 [15]): Non-toxic
- Activity (PC-3 [16]): 16.4%
- Activity (PC-3 [17]): 5.1%
- inhibition of growth at 10 µM (BGC-823 [18]): 88.2%
- Activity (PC-3 [19]): 11.1%
- Activity (PC-3 [20]): tde
- inhibition of growth at 1 µM (PC-3 [21]): 22.6%
- inhibition of growth at 1 µM (BGC-823 [22]): 38.7%
- pIC50 (BGC-823 [23]): 5.49
- inhibition of growth at 10 µM (PC-3 [24]): 90.6%
- Activity (PC-3 [25]): Active
- Activity (PC-3 [26]): Active
- inhibition [27]: Active
- Activity (PC-3 [28]): Active
- inhibition [29]: Active
- Activity (PC-3 [30]): 11.6%
